Screens from PubChem BioAssay.
NR2E3 ag-1: NR2E3 agonists in two-hybrid cells, primary screen, cell-based, luminescence, CHO-S, Gal4-NCOR/VP16-NR2E3. Photoreceptor-specific nuclear receptor (Homo sapiens), Q9Y5X4. luciferase. inhibition of corepressor binding, % at 3.98 µM. 360,000 tested, 0.35% active. AID 602229, 2012;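 active = inhibition above the mean of all tested compounds plus 3 SD, cut at about 70% in these data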;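 also: higher means lower luciferase signal from less NR2E3 corepressor binding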
NR2E3 ag-2: inhibitors of NR2E3-RetCOR corepressor binding, primary screen, NR2E3 agonist project, biochemical, TR-FRET, GST-NR2E3, biotin-RetCOR | Photoreceptor-specific nuclear receptor (Homo sapiens), Q9Y5X4 | 1536-well | inhibition of corepressor binding, % at 4.78 µM | 320,000 tested, 0.12% active | AID 2300, 2010;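 active = percent inhibition above the cutoff of mean plus 3 SD of all tested compounds, set per screening campaign, cut at about 20% in these data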
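Material: NR2E3–RetCOR corepressor complex / Incubation: Compound–protein incubation for 5 h at 4 °C / Dosing: compound at 4.8 µM, single dose / Detection: time-resolved FRET / Benchmarks: high control biotin, low control 0.6% DMSO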
PG9 Ab binder: binders of HIV-1 gp120 antibody PG9, primary screen, biochemical, TR-FRET; TR-FRET gp120-PG9 antibody binding; 360,000 tested, 0.43% active; HIV-1 gp120 / PG9 antibody interaction; inhibition, % at 6.7 µM; in the data active = inhibition above about 8.5%
NR1D1 modulator: modulators of Rev-erb alpha DNA binding, primary screen, biochemical, FITC-DNA, fluorescence polarization, uHTS; Rev-erbα–FITC-DNA binding, 90 min; activity, % at 10 µM; 370,000 tested, 0.79% active; Nuclear receptor subfamily 1 group D member 1 (Homo sapiens), P20393;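 active = activity above about 14%, limit read from the data; passing the limit was not always enough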
Target sequence (P20393 whole entry, looked up): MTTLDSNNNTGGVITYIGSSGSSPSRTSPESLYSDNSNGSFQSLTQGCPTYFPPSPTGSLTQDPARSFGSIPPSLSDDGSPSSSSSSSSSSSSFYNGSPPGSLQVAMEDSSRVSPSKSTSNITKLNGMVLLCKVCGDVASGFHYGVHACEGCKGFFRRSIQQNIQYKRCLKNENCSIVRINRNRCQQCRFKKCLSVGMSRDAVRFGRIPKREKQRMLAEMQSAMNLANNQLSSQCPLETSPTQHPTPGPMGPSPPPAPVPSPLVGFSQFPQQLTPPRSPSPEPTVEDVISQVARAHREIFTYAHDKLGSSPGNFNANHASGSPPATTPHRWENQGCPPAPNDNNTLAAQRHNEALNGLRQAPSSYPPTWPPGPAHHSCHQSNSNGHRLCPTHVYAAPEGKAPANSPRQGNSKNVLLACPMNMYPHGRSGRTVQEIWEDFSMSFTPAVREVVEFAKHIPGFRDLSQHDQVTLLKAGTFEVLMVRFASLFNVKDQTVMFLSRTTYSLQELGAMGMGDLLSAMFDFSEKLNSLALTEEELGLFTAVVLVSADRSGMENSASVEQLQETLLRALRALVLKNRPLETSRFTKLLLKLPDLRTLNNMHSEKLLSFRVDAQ
Each line names hits and unclear results; the compound was inactive in the other large screens. A selection: hits, their analogues and other compounds. The true share with any hit is near 1.5%.

CC(C)CN(C[C@@H](OP(=O)(O)O)[C@H](Cc1ccccc1)NC(=O)O[C@H]1CCOC1)S(=O)(=O)c1ccc(N)cc1	none (no result: NR2E3 ag-1, NR2E3 ag-2, PG9 Ab binder)
CCCCn1c(CN2CCN(c3cccc(Cl)c3)CC2)nc2c1c(=O)n(C)c(=O)n2C	none
N#Cc1c(-c2ccccc2)cc(-c2cccs2)nc1SCC(=O)O	none
COc1ccc(Cc2nnc(NC(=O)c3ccc(OC)c(OC)c3)s2)cc1	none
Cc1cc(/C=C\c2ccc3cc(N(C)C)ccc3[n+]2C)c(C)n1-c1ccccc1	NR2E3 ag-1 100 (no result: PG9 Ab binder, NR1D1 modulator)
C[C@H]1CCCC(=O)N[C@@H](c2ccccc2)[C@@H](C)CCCC(=O)N[C@H]1c1ccccc1	none (no result: NR2E3 ag-1, NR2E3 ag-2, PG9 Ab binder)
Cc1ccc(S(=O)(=O)N2OC(c3ccccc3)C[C@H]2CC=C(c2ccccc2)c2ccccc2)cc1 (stereo not given in full)	none (no result: NR2E3 ag-1, NR2E3 ag-2, PG9 Ab binder)
O=C(O)C1=CC(=C(c2ccc(O)c(C(=O)O)c2)c2ccc(O)c(C(=O)O)c2)C=CC1=O	NR2E3 ag-2 30 (no result: NR2E3 ag-1, PG9 Ab binder, NR1D1 modulator)
CCC[C@@H]1C[C@@H](C(=O)N[C@H]([C@H]2O[C@H](SC)[C@H](O)[C@@H](O)[C@H]2O)[C@H](C)O)N(C)C1	none (no result: NR2E3 ag-1, NR2E3 ag-2, PG9 Ab binder)
CN[C@H]1C[C@H]2c3[nH]c4cccc(-c5cccc(F)c5)c4c3CCN2C(=O)[C@H]1[C@H](C)O	none (no result: NR2E3 ag-1, NR2E3 ag-2, PG9 Ab binder)
O=c1[nH]c(SCc2ccc(Cl)cc2)nc2ccsc12	none (no result: NR2E3 ag-1)
CCC[C@H]1[C@@H](NC(=O)C2CCCCC2)CC[C@@]23CCCN2C(=O)CCC[C@@H]13	none (no result: NR2E3 ag-1, NR2E3 ag-2, PG9 Ab binder)
O=C(c1cnn2c(C(F)(F)F)cc(-c3ccccc3)nc12)N1CCCCC1c1cccnc1 (stereo not given)	none
O=C(O)CCC1c2cc3c4cc2OC2Oc5cc6c(cc51)C(CCC(=O)O)c1cc5c7cc1OC(O6)c1cc6cc(c1)Oc1cc(cc(C(=O)O)c1)Oc1cc8cc(c1)C(Oc1cc(c(cc1C5CCC(=O)O)C3CCC(=O)O)OC(O4)c1cc(cc(c1)Oc1cc(cc(C(=O)O)c1)O8)Oc1cc(cc(C(=O)O)c1)Oc1cc(cc2c1)Oc1cc(cc(C(=O)O)c1)O6)O7 (stereo not given)	NR2E3 ag-2 21 (no result: NR2E3 ag-1, PG9 Ab binder, NR1D1 modulator)
Cc1cc(NC(=O)COc2ccc3ccccc3c2Br)no1	PG9 Ab binder 10.0 (no result: NR2E3 ag-2)
COc1ccc(/C(O)=C2/C(=O)C(=O)N(CCN(C)C)C2c2ccccc2)cc1Cl (stereo not given)	PG9 Ab binder 8.7
COc1ccc(CCNC(=O)c2cc3ccccn3n2)cc1	none (no result: NR2E3 ag-1, NR2E3 ag-2, PG9 Ab binder)
COc1ccc(-c2cc3ccccc3oc2=O)cc1	none
COc1ccc(CN(CC#Cc2ccccc2)Cc2ccccc2)c(OC)c1	none (no result: NR2E3 ag-1, NR2E3 ag-2, PG9 Ab binder)
OCCN1CCN(c2nc(-c3ccccc3)c3cc(Br)ccc3n2)CC1	PG9 Ab binder 8.7
C/C(=N/NC(=O)c1ccoc1C)c1cccs1	none (no result: NR2E3 ag-1, NR2E3 ag-2, PG9 Ab binder)
CC(C)(C)C1C/C(=C/c2ccccn2)C(=O)/C(=C/c2ccccn2)C1 (stereo not given)	NR2E3 ag-1 96 (no result: PG9 Ab binder, NR1D1 modulator)
O=Nc1c(O)n(Cc2ccccc2)c2ccccc12	none
O=C(Nc1ccc(-c2nc3ncccc3o2)cc1)c1ccc(Br)o1	PG9 Ab binder 41
c1ccc(Cn2nnc3c(NCCN4CCOCC4)ncnc32)cc1	none
C[C@]12C=CC(=O)C=C1CCC1C2[C@@H](O)C[C@@]2(C)C1CC[C@]2(O)C(=O)COP(=O)(O)O (stereo not given in full)	none (no result: NR2E3 ag-1, NR2E3 ag-2, PG9 Ab binder)
Cc1cc(NCCCCCCCNc2cc(C)nc3cc([N+](=O)[O-])ccc23)c2ccc([N+](=O)[O-])cc2n1	PG9 Ab binder 13 (no result: NR2E3 ag-2)
Oc1ccc(Nc2nc3ccccc3nc2Nc2ccc(O)cc2)cc1	NR2E3 ag-1 95 (no result: PG9 Ab binder, NR1D1 modulator)
